Source: PubChem BioAssay (The Scripps Research Institute Molecular Screening Center)
V1R ag counter: counter-screen for oxytocin receptor agonists: human V1a receptor agonists; P37288; CHO-V1R cells, Fluo-8 calcium fluorescence, agonist mode; 0% DMSO, 100% 3 nM vasopressin; activation, % at 3 µM; hit rate 0.25% among 320,000; AID 2797;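 active = activation above the mean activation of all tested compounds plus 3 SD, per screening run, cut at about 20% in these data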;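 also: signal is peak over basal fluorescence ratio across a 100 second FLIPR read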
OX1R antag-1: blocks the human orexin 1 receptor; AID 485270; inhibition, % at 6.6 µM; hit rate 1.8% among 330,000; OX1R-expressing cells, FRET antagonist read-out; in the data active = inhibition mostly above about 38%, no sharp cut-off; inactive = mostly below about 40%;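 also: 0% = agonist challenge alone and 100% = reference antagonist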
Target sequence (O43613 whole entry, looked up): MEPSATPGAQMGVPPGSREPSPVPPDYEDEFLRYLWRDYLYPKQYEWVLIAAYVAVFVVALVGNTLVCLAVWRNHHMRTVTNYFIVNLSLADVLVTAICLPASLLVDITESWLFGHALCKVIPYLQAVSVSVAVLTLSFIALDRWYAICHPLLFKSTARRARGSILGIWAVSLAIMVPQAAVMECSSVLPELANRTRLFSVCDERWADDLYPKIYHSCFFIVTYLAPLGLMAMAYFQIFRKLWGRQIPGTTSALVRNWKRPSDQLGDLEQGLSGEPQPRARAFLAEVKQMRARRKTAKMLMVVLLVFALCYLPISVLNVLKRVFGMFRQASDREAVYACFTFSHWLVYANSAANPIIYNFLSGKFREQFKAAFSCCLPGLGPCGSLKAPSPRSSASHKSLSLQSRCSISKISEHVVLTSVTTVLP
OXTR ag: activates the human oxytocin receptor. CHO-OTR cells, Fluo-8 calcium fluorescence; normalized: DMSO 0%, oxytocin 100%. activation, % at 3 µM. hit rate 0.32% among 320,000. AID 2435;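 active = activation above the mean of all tested compounds plus 3 SD, cutoff set per screening run, cut at about 20% in these data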;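 also: peak over basal fluorescence ratio from a 100 s FLIPR kinetic read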
CHO parental Ca: signal in parental CHO cells, OX1R antagonist counter-screen | hit rate 0.63% among 330,000 | parental CHO-K1, ATP-induced calcium, Fluo-8 fluorescence | AID 463079 | inhibition, % at 5.6 µM;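 active = inhibition above that plate's mean sample inhibition plus 3 SD, cut at about 26% in these data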;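 also: 0% = ATP-challenged DMSO wells and 100% = DMSO wells without ATP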
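Test system: untransfected parental CHO cell line; also added: ATP stimulus; dosing: 5.6 µM, single dose; signal: calcium-sensitive Fluo-8 fluorescence; measure: percent inhibition of ATP-evoked calcium rise, normalized to controls; benchmarks: low control ATP plus DMSO, high control DMSO only; replication: one well per compound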
OXTR potentiate: potentiates the human oxytocin receptor response; CHO-OTR cells, Fluo-8 calcium fluorescence, potentiator mode; 0% = oxytocin EC15, 100% = EC100; activation, % at 3 µM; hit rate 0.061% among 320,000;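 active = activation above that plate's cutoff, the mean activation of tested compounds plus 3 SD, cut at about 6.6% in these data, passing the limit was not always enough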;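 also: 100% uses oxytocin at 75 nM as the full agonist control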
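Measured by – Fluo-8 calcium dye fluorescence · Test system – human OTR in CHO cells · Dosing – one concentration, 3.0 µM compound · Controls – EC15 oxytocin alone as 0%, 75 nM oxytocin as 100% · Evaluation – normalized max/min fluorescence ratio, % activation · Timing – 6 min pre-incubation, 100 s read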
OX1R antag-2: blocks the human orexin 1 receptor | O43613 | CHO/OX1R cells, Fluo-8 calcium fluorescence, orexin A | inhibition, % at 5 µM | hit rate 0.43% among 330,000;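 active = inhibition above its plate's threshold, mean inhibition of all tested compounds on the plate plus 3 SD, cut at about 37% in these data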;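 also: 0% = orexin A challenge wells and 100% = SB-334867-A antagonist wells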
Active calls of the source: *; x = no result shown. Compounds with a hit are over-represented: about 2.6% of the library has one in this group of screens.

SMILES	V1R ag counter	OX1R antag-1	OXTR ag	CHO parental Ca	OXTR potentiate	OX1R antag-2
O=C(NC1=NCCS1)c1ccccc1OCc1ccccc1Cl	-0.4	8.9	-1.8	-9.8	-12.2	-27.7
CCOc1ccc(CNC(=O)CN2C(=O)CSc3ccc(S(=O)(=O)N4CCOCC4)cc32)cc1OC	0.1	8.6	-0.5	-29.4	-6.5	-26.0
C/C(=N\Nc1nc2ccccc2s1)c1cccs1	-0.9	56.5*	-1.8	-18.7	-3.3	-21.8
Cc1ccc2cccc(NC(=S)NC(=O)c3ccnn3C)c2n1	-1.2	48.0*	-2.4	-44.8	-15.9	21.9
CC1CCCC(NC(=O)COC(=O)c2ccc([N+](=O)[O-])s2)C1C (centres undefined)	0.4	44.1*	-0.7	2.2	-2.7	12.2
Cc1ccnc(NC(=O)COc2ccc3oc4c(c3c2)CCCC4)c1	0.4	54.5*	-1.7	-32.7	-7.8	7.5
Cc1cccc(/C=C/c2nc3ccccc3c(=O)[nH]2)c1	1.4	69.2*	0.1	-13.7	-11.0	-17.6
CCn1cc(CN2CCC(C(=O)Nc3ccc(Oc4cccnc4)cc3)CC2)cn1	-0.3	39.2	-0.1	-1.5	-10.6	-0.7
COc1cccc(N(CC(=O)NCCSCc2ccco2)S(=O)(=O)c2ccccc2)c1	1.8	45.3*	-0.7	-12.9	-12.1	23.1
CS(=O)(=O)c1ccc2nc(NC(=O)c3ccccc3Br)sc2c1	1.9	10.4	1.3	-5.5	-1.3	-11.2
O=C(CSc1ccc(-c2ccccc2)nn1)N1CCOCC1	0.4	48.6*	0.1	-13.7	-3.4	-3.5
O=C(O)c1ccc(NC(=S)NCc2ccccc2)cc1	0.5	7.1	-0.5	6.0	-6.2	2.3
CC1CCN(C(=O)COC(=O)c2ccc([N+](=O)[O-])o2)CC1	0.6	41.7*	2.6	-3.0	-0.1	-4.7
CSc1ccc(CN(C)C(=O)C(Cc2ccccc2)NC(=O)c2ccccc2)cc1 (centres undefined)	2.8	69.7*	-0.3	-22.9	-12.6	-0.9
Oc1c(Cl)cc(Cl)cc1CNn1cnnc1	0.0	19.1	-0.3	-14.7	-13.3	-11.8
CC1(C(=O)NC(=S)NNC(=O)c2ccncc2)CCCCC1	18.7	11.0	9.9	-5.3	-15.7	20.6
O=C(NCCc1ccccc1)c1ccccc1Cl	0.2	35.3	-0.5	-3.3	-10.3	-22.9
c1ccc2c(c1)ncn2CCCCOc1ccc2c(c1)CCC2	3.0	19.1	6.8	36.9*	-5.3	-7.2
COc1ccc(C2CC(C)(c3ccc(OC)cc3OC)Nc3ccccc3N2)c(OC)c1 (centres undefined)	11.3	40.5	5.3	71.5*	-19.1	38.0*
O=C(O)c1ccc(N2C(=O)/C(=C/C=C/c3ccccc3)SC2=S)cc1	-0.5	13.4	2.1	2.6	-3.9	0.7
COc1cc(OCc2ccccc2)c(C(=O)/C=C/c2ccc3c(c2)OCO3)c(OC)c1OC	2.6	14.1	-0.3	-3.3	-9.5	7.1
Cc1[nH][nH]c(=O)c1C(c1ccc(-c2ccccc2C(=O)O)o1)c1c(C)[nH][nH]c1=O	0.0	50.2*	1.0	-5.4	-3.0	-3.4
COc1ccc(OCCCC(=O)OC(C)C(=O)Nc2cccc(C(C)=O)c2)cc1 (centres undefined)	9.2	64.2*	3.5	17.0	-4.7	-6.9
CN1C(N)=NC(=O)/C1=C\c1ccc(Br)cc1	1.0	29.8	-0.1	-2.7	-3.5	-23.8
O=C(O)c1ccc(S(=O)(=O)/N=C2\C=C(Nc3ccccc3F)C(=O)c3ccccc32)cc1	1.5	63.4*	-0.9	-16.6	-4.2	-11.4
SMILES	V1R ag counter	OX1R antag-1	OXTR ag	CHO parental Ca	OXTR potentiate	OX1R antag-2
CCOc1cc(/C=N/NC(=O)C(=O)NC)cc(Br)c1O	0.3	20.3	-2.3	1.0	-3.8	-11.2
CC(OC(=O)Cc1ccc(Br)cc1)C(=O)NC1CCCC1 (centres undefined)	0.3	10.7	0.5	-10.1	-3.6	-20.3
COc1cccc(C(=O)/C=C/Nc2ccc(S(=O)(=O)Nc3ccc(C(C)=O)cc3)cc2)c1	1.0	18.2	0.8	3.9	-1.2	17.6
COc1ccc(OC)c(-n2c(SCC(=O)N3CCc4ccccc43)nc3c(c2=O)SCC3)c1	0.3	39.0*	-1.2	-12.2	-5.9	-17.9
COc1ccc(CNC(=O)CN(c2ccc(C)cc2)S(=O)(=O)c2c(C)noc2C)cc1	2.9	43.7*	0.3	-20.1	-6.5	-5.2
CCn1c(CCCOc2ccc(Cl)cc2Cl)nnc1SCC(=O)Nc1cc(F)ccc1C	4.6	26.0	3.4	19.4	-6.2	22.8
O=C(Cc1cccs1)N(Cc1ccco1)C1(C(=O)NC2CCCCC2)CCCCC1	3.7	15.3	12.6	-1.8	-16.5	-31.6
Cc1ccc(SCCNC(=O)c2ccc(C)c(S(=O)(=O)Nc3ccccc3C)c2)cc1	-0.9	48.1*	-1.6	8.2	-5.8	20.5
O=C1NC(Cc2ccccc2)c2nc3ccc(F)cc3c(=O)n2-c2cc(Cl)ccc21 (centres undefined)	-0.5	3.9	-1.9	-26.0	-0.8	-21.2
COc1cc2c(cc1OC)C(Cc1ccc(O)c(Oc3ccc(C[C@H]4c5cc(OC)c(OC)cc5CCN4C)cc3)c1)N(C)CC2 (some centres undefined)	3.4	9.6	-1.4	-18.6	-0.8	-11.2
O=S(=O)(c1ccccc1Br)N(Cc1ccccc1)CC(O)COCc1ccccc1 (centres undefined)	x	36.2*	x	-16.2	x	41.1
Cc1cc(C(=O)CSc2nc3ccc(Cl)cc3[nH]2)c(C)n1CC1CCCO1 (centres undefined)	10.5	87.8*	12.6	45.4*	-28.6	41.7
COc1ccccc1N(CC(=O)Nc1cc(C)on1)S(=O)(=O)c1cccc(C(F)(F)F)c1	0.4	12.2	-0.6	-24.6	-0.2	-16.1
CN(C)C(CNC(=O)c1ccc2ccccc2c1)c1ccco1 (centres undefined)	0.0	14.6	-0.5	-21.8	-10.9	-24.2
COc1ccc(-c2noc(CCCC(=O)N3CCN(c4cc(C)ccc4C)CC3)n2)cc1	x	24.2	x	12.7	x	34.8
CC(C)(C)C1C=C(Sc2ccccc2)C(=O)O1 (centres undefined)	-0.5	9.3	0.7	-4.4	-0.5	-22.0
C=CCN1C(=O)c2ccc(C(=O)N(C)CC(=O)Nc3ccc(OCC)c(OCC)c3)cc2C1=O	0.0	26.7	0.5	39.3*	-9.0	-5.3
Cc1csc2nc(SCC(=O)N3CCN(c4ccccc4)CC3)[nH]c(=O)c12	0.2	19.9	-1.0	-8.0	0.9	-28.3
